Reference: ChEMBL document CHEMBL3098058, “Imidazole-derived agonists for the neurotensin 1 receptor” (Bioorg Med Chem Lett, 2014)
pEC50, pKi: −log10 of the molar value. Converted amounts (≈) assume the structure as drawn. Each block holds one compound with its values, some of them ahead of it. The source made the active and inactive calls. The calls are words filed in the database; no cut-off is given here.

Legend:
[1] = target: T1, Neurotensin receptor type 1 (Homo sapiens, UniProt P30989); experiment: Agonist activity at NTR1 in human U2OS cells after 1 hr by beta-arrestin GFP reporter gene assay relative to NT peptide; assay type: cell-based
Method in brief: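 U2OS cells expressing NTR1 and a fluorescent β-arrestin reporter, imaged by high-content imaging of receptor–arrestin complex location after activation. EC50 and Emax are calculated relative to the efficacy of NT peptide at a saturating 100 nM.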
Target sequence in this assay (P30989 whole entry): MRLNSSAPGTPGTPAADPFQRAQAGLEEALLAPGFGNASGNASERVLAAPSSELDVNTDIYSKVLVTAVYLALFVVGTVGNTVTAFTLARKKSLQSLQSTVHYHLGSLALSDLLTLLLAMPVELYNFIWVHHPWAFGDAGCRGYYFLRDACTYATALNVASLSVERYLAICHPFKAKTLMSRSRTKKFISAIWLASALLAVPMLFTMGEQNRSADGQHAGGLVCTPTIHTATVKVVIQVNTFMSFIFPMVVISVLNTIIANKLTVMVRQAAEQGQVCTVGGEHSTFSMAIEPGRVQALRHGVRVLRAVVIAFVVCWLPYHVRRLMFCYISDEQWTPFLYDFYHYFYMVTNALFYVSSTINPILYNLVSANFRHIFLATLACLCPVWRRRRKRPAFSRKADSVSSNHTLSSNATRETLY

[2] = target: T1, Neurotensin receptor type 1; experiment: Agonist activity at NTR1 in human U2OS cells after 1 hr by beta-arrestin GFP reporter gene assay; assay type: cell-based
Method in brief: (§1)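 High-content imaging in U2OS cells expressing the receptor of interest (NTR1, NTR2 or GPR35) plus a β-arrestin fluorescent reporter. The read-out is the location of the receptor–arrestin complex after receptor activation.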
Target sequence in this assay (P30989 whole entry): as above

[3] = Plasma protein binding in mouse at 1 uM; assay type: ADME, cell-free
Method in brief: (§2)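 Plasma protein binding in human or mouse plasma at 1 μM and 10 μM compound, given as % bound.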

[4] = Metabolic stability in mouse liver microsomes assessed as compound remaining at 1hr; assay type: ADME, Microsome; conditions: read-out: Stability
Method in brief: (§3)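 Compound stability in human or mouse liver homogenate/microsomes, given as % remaining at 1 hr, run in triplicate.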

[5] = Plasma protein binding in human at 10 uM; assay type: ADME, cell-free; method in brief: as §2
[6] = Plasma protein binding in human at 1 uM; assay type: ADME, cell-free; method in brief: as §2
[7] = Metabolic stability in human plasma assessed as compound remaining at 3 hrs; assay type: ADME, cell-free; conditions: read-out: Stability
[8] = Metabolic stability in human liver microsomes assessed as compound remaining at 1 hr; assay type: ADME; conditions: read-out: Stability; method in brief: as §3
[9] = Permeability of the compound at donor pH 5.0 and acceptor pH 7.4 by PAMPA; assay type: ADME
[10] = Aqueous solubility of the compound in pION buffer at pH 7.4; assay type: physicochemical
[11] = Aqueous solubility of the compound in pION buffer at pH 6.2; assay type: physicochemical
[12] = Metabolic stability in mouse plasma assessed as compound remaining at 3 hrs; assay type: ADME, cell-free; conditions: read-out: Stability
[13] = Plasma protein binding in mouse at 10 uM; assay type: ADME, cell-free; method in brief: as §2
[14] = Cytotoxicity in human Fa2N-4 cells after 24 hrs; assay type: cell-based; conditions: fa2n-4, 24 h, read-out: LC50 (the source's name)
Method in brief: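 Fa2N-4 cells are immortalized human hepatocytes. Compounds were exposed for 24 hours. Readout is the LC50 (μM).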

[15] = Aqueous solubility of the compound in pION buffer at pH 5.0; assay type: physicochemical
[16] = Blood brain permeability of the compound at donor and acceptor pH 7.4 by PAMPA; assay type: ADME
[17] = Permeability of the compound at donor and acceptor pH 7.4 by PAMPA; assay type: ADME
[18] = Permeability of the compound at donor pH 6.2 and acceptor pH 7.4 by PAMPA; assay type: ADME
[19] = target: Sodium-dependent dopamine transporter (Homo sapiens, UniProt Q01959); experiment: Inhibition of DAT (unknown origin)
Sequence of Sodium-dependent dopamine transporter (Q01959 whole entry): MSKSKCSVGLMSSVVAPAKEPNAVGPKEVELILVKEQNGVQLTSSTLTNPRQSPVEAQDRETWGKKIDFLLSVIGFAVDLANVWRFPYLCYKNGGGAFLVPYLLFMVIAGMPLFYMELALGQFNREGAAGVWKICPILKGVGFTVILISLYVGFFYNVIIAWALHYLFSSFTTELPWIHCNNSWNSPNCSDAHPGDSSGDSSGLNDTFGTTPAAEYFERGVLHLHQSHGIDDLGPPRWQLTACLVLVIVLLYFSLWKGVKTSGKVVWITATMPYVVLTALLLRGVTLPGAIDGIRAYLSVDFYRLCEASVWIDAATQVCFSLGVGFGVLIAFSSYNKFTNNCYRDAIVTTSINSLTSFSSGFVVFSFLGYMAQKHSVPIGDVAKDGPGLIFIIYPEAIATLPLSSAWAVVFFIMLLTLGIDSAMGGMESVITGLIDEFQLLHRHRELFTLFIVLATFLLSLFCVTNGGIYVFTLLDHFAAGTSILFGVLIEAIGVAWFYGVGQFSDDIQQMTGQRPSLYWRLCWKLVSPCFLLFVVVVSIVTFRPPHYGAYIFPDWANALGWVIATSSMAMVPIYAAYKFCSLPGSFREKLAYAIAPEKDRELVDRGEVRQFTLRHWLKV

[20] = target: T1, Neurotensin receptor type 1; experiment: Agonist activity at NTR1 (unknown origin) expressed in CHO cells assessed as Ca2+ mobilization by Fluo-4 NW dye-based fluorescence assay; assay type: functional, cell-based
Target sequence in this assay (P30989 whole entry): as the sequence (P30989 whole entry) above

[21] = target: T1, Neurotensin receptor type 1; experiment: Inhibition of NTS1 receptor (unknown origin)
Target sequence in this assay (P30989 whole entry): as above

[22] = target: Neurotensin receptor type 2 (Homo sapiens, UniProt O95665); experiment: Agonist activity at NTR2 in human U2OS cells after 1 hr by beta-arrestin GFP reporter gene assay; assay type: cell-based; method in brief: as §1
Sequence of Neurotensin receptor type 2 (O95665 whole entry): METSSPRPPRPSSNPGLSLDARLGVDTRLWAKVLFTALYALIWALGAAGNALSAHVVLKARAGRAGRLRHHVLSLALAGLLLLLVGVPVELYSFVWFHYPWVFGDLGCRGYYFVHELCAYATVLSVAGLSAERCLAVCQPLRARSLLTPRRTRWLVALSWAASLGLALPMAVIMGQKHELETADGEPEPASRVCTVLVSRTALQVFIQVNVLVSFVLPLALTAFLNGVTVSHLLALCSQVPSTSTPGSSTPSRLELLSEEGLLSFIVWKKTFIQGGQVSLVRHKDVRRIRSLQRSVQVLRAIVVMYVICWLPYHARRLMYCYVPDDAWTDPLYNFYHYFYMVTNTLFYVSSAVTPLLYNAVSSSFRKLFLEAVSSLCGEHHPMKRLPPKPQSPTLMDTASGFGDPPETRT

[23] = target: G-protein coupled receptor 35 (Homo sapiens, UniProt Q9HC97); experiment: Agonist activity at GPR35 in human U2OS cells after 1 hr by beta-arrestin GFP reporter gene assay; assay type: cell-based; method in brief: as §1
Sequence of G-protein coupled receptor 35 (Q9HC97 whole entry): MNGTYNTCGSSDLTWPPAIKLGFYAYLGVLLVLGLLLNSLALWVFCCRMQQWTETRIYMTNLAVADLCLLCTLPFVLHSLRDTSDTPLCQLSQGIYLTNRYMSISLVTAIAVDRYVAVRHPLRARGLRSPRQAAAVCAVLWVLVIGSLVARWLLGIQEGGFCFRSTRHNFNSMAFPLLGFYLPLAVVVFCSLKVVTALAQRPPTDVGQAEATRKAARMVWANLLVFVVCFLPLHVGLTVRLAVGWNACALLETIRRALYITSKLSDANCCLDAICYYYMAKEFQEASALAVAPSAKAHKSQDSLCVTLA

[24] = target: Delta-type opioid receptor (Homo sapiens, UniProt P41143); experiment: Inhibition of DOR (unknown origin)
Sequence of Delta-type opioid receptor (P41143 whole entry): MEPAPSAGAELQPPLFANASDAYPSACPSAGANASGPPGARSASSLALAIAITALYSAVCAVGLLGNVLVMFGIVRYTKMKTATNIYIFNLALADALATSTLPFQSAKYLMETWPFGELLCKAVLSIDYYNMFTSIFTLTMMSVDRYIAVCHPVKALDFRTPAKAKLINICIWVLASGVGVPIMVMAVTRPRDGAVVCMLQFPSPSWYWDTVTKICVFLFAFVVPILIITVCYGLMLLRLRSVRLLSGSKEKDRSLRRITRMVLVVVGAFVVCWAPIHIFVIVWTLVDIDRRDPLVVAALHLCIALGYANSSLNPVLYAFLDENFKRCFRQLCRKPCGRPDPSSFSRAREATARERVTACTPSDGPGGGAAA

Mu-type opioid receptor = Mu-type opioid receptor (Homo sapiens, UniProt P35372); experiment: Inhibition of MOR (unknown origin)
Sequence of Mu-type opioid receptor (P35372 whole entry, the tested form may be a part): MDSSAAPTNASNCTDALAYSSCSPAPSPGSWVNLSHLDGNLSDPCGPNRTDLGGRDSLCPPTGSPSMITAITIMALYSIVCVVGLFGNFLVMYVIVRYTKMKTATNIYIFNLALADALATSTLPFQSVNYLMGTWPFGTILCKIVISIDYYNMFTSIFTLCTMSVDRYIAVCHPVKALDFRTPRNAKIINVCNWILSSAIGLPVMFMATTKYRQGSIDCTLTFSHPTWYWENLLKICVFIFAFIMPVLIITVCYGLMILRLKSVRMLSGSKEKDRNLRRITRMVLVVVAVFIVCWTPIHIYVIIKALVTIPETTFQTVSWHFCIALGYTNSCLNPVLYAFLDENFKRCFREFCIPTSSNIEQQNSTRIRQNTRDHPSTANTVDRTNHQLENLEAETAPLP

[25] = target: T1, Neurotensin receptor type 1; experiment: Agonist activity at NTR1 (unknown origin) expressed in CHO-K1 cells coexpressing beta-arrestin/N-terminal deletion mutant of beta-galactosidase fusion protein by chemiluminescence assay; assay type: cell-based
Method in brief: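 DiscoveRx PathHunter format. CHO-K1 cells express NTR1 fused in frame to the small ProLink β-gal fragment, stably co-expressed with β-arrestin fused to the N-terminal-deletion β-gal enzyme acceptor. Receptor activation recruits β-arrestin, which forces fragment complementation into active β-gal. The resulting enzyme activity is read by chemiluminescence. EC50 and Emax are expressed as % of NT peptide response.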
Target sequence in this assay (P30989 whole entry, looked up, change not shown): as the sequence (P30989 whole entry) above

[26] = target: T1, Neurotensin receptor type 1; experiment: Ratio of EC50 for NTR1 in human U2OS cells to EC50 for NTR1 (unknown origin) expressed in CHO cells assessed as Ca2+ mobilization; assay type: functional, cell-based
Target sequence in this assay (P30989 whole entry): as above

[27] = target: T1, Neurotensin receptor type 1; experiment: Agonist activity at NTR1 (unknown origin) at 10 uM in presence of SR142948A
Method in brief: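 NTR1 activation is driven by agonist at 10 μM after preincubation with a known NTR1 antagonist. Antagonist inhibition of this activation is reported as IC50.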
Target sequence in this assay (P30989 whole entry): as above

[28] = target: T1, Neurotensin receptor type 1; experiment: Agonist activity at NTR1 (unknown origin) expressed in CHO-K1 cells coexpressing coexpressing beta-arrestin/N-terminal deletion mutant of beta-galactosidase fusion protein by chemiluminescence assay relative to NT peptide; assay type: cell-based
Method in brief: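 PathHunter complementation in CHO-K1 cells. NTR1 is fused to the ProLink small enzyme fragment and co-expressed with a β-arrestin fusion to the N-terminal-deleted β-gal enzyme acceptor. Activation drives β-arrestin binding and β-gal fragment complementation, and enzyme activity is read by chemiluminescence.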

[29] = target: T1, Neurotensin receptor type 1; experiment: Agonist activity at NTR1 (unknown origin) expressed in CHO cells assessed as Ca2+ mobilization by Fluo-4 NW dye-based fluorescence assay relative to NT peptide; assay type: functional, cell-based

Emax [1]: 80%
pEC50 [2]: 5.28
Structure (SMILES): CC(C)C[C@H](NC(=O)c1cn(-c2ccnc3cc(Cl)ccc23)c(-c2c(Cl)cccc2Cl)n1)C(=O)O

pEC50 [2]: < 4.10
Structure (SMILES): COc1ccccc1-c1nc(C(=O)N[C@@H](CC(C)C)C(=O)O)cn1-c1ccnc2ccccc12

Emax [1]: 100%
pEC50 [2]: 4.25
Structure (SMILES): COc1ccccc1-c1nc(C(=O)N[C@@H](CC(C)C)C(=O)O)cn1-c1ccnc2cc(Cl)ccc12

Emax [1]: 98%
pEC50 [2]: 6.01
Structure (SMILES): COc1ccccc1-c1cc(C(=O)N[C@H](CC(C)C)C(=O)O)nn1-c1ccnc2cc(Cl)ccc12

pEC50 [2]: < 4.10
Structure (SMILES): CC(C)C[C@H](NC(=O)c1cn(-c2ccncc2)c(-c2ccccc2)n1)C(=O)O

Emax [1]: 78%
pEC50 [2]: 5.04
Structure (SMILES): Cc1cccc(C)c1-c1nc(C(=O)N[C@@H](CC(C)C)C(=O)O)cn1-c1ccnc2cc(Cl)ccc12

Structure (SMILES): COc1cccc(OC)c1-c1nc(C(=O)N[C@@H](CC(C)C)C(=O)O)cn1-c1cccc2ccccc12
PPB [3]: 96.4%
remaining at 1 h [4]: 76%
PPB [5]: 98%
PPB [6]: 97.9%
remaining at 3 h [7]: 76%
remaining at 1 h [8]: 100%
permeability [9]: 953 ×10⁻⁶ cm/s
Emax [1]: 93%
solubility [10]: > 297 µM
solubility [11]: > 297 µM
remaining at 3 h [12]: 76%
PPB [13]: 95.4%
CC50 [14]: > 50 µM
solubility [15]: 247 µM (≈ 120 µg/mL)
permeability [16]: 1.1 ×10⁻⁶ cm/s
pEC50 [2]: 5.64
permeability [17]: 12 ×10⁻⁶ cm/s
permeability [18]: 145 ×10⁻⁶ cm/s

pEC50 [2]: < 4.10
Structure (SMILES): COc1ccc(-c2nc(C(=O)N[C@@H](CC(C)C)C(=O)O)cn2-c2ccnc3cc(Cl)ccc23)c(OC)c1

pEC50 [2]: < 4.10
Structure (SMILES): COc1cccc(OC)c1-c1cc(C(=O)NC2(C(=O)O)C3CC4CC(C3)CC2C4)nn1-c1ccc(C(=O)N(C)CCCN(C)C)cc1C(C)C (stereo not drawn)

pEC50 [2]: < 4.10
Structure (SMILES): COc1ccccc1-c1nc(C(=O)N[C@@H](CC(C)C)C(=O)O)cn1-c1ccncc1

Structure (SMILES): COc1cccc(OC)c1-c1cc(C(=O)N[C@@H](CC(C)C)C(=O)O)nn1-c1ccnc2cc(Cl)ccc12
PPB [3]: 96.6%
pKi [19]: < 5.00
pEC50 [20]: > 6.81
remaining at 1 h [4]: 46%
pKi [21]: 5.48
PPB [5]: 99.7%
PPB [6]: 99.6%
pEC50 [22]: < 4.10
pEC50 [23]: < 4.40
remaining at 3 h [7]: 88.9%
remaining at 1 h [8]: 76%
permeability [9]: 1270 ×10⁻⁶ cm/s
pKi [24]: 5.28
Emax [1]: 100%
solubility [10]: > 296 µM
solubility [11]: > 296 µM
remaining at 3 h [12]: 70.7%
PPB [13]: 97.1%
pKi (Mu-type opioid receptor): 5.47
CC50 [14]: > 50 µM
solubility [15]: 113 µM (≈ 59.1 µg/mL)
permeability [16]: 4.8 ×10⁻⁶ cm/s
pEC50 [25]: < 4.48
Ratio EC50 [26]: 5
permeability [18]: 725 ×10⁻⁶ cm/s

Emax [1]: 100%
pEC50 [2]: 4.18
Structure (SMILES): COc1cccc(OC)c1-c1nc(C(=O)N[C@@H](CC(C)C)C(=O)O)cn1-c1ccncc1

Emax [1]: 59%
pEC50 [2]: 5.42
Structure (SMILES): COc1cccc(OC)c1-c1nc(C(=O)N[C@@H](CC(C)C)C(=O)O)cn1-c1ccnc2ccccc12

Emax [1]: 100%
pEC50 [2]: 4.14
Structure (SMILES): CC(C)C[C@H](NC(=O)c1cn(-c2ccnc3cc(Cl)ccc23)c(-c2ccccc2)n1)C(=O)O

Emax [1]: 50%
pEC50 [2]: 5.03
Structure (SMILES): COc1cccc(OC)c1-c1nc(C(=O)N[C@H](CC(C)C)C(=O)O)cn1-c1ccnc2cc(Cl)ccc12

Structure (SMILES): COc1cccc(OC)c1-c1nc(C(=O)N[C@@H](CC(C)C)C(=O)O)cn1-c1ccnc2cc(Cl)ccc12
PPB [3]: 92.2%
pKi [19]: < 5.00
pEC50 [20]: 6.53
remaining at 1 h [4]: 59%
pKi [21]: 5.00
Activity [27]: inactive
PPB [5]: 98.7%
PPB [6]: 98.7%
pEC50 [22]: < 4.10
pEC50 [23]: < 4.40
remaining at 3 h [7]: 100%
remaining at 1 h [8]: 100%
permeability [9]: 363 ×10⁻⁶ cm/s
Emax [1]: 79%
solubility [10]: > 99 µM
solubility [11]: > 99 µM
remaining at 3 h [12]: 100%
PPB [13]: 91.4%
CC50 [14]: > 50 µM
solubility [15]: > 99 µM
permeability [16]: 1.2 ×10⁻⁶ cm/s
pEC50 [2]: 5.70
pEC50 [25]: 5.21
Emax [28]: 100%
Ratio EC50 [26]: 5
Emax [29]: 93%
permeability [17]: 6 ×10⁻⁶ cm/s
permeability [18]: 17 ×10⁻⁶ cm/s

Emax [1]: 100%
pEC50 [2]: 4.34
Structure (SMILES): COc1cccc(OC)c1-c1nc(C(=O)NC2(C(=O)O)C3CC4CC(C3)CC2C4)cn1-c1ccnc2cc(Cl)ccc12 (stereo not drawn)

pEC50 [2]: < 4.10
Structure (SMILES): COc1cccc(OC)c1-c1nc(C(=O)N[C@@H](CC(C)C)C(=O)O)cn1-c1ccc(C)cc1

pEC50 [2]: < 4.10
Structure (SMILES): CC(C)C[C@H](NC(=O)c1cn(-c2ccnc3ccccc23)c(-c2ccccc2)n1)C(=O)O

Emax [1]: 100%
pEC50 [2]: 4.51
Structure (SMILES): COc1cccc(OC)c1-c1cc(C(=O)NC2(C(=O)O)C3CC4CC(C3)CC2C4)nn1-c1ccnc2cc(Cl)ccc12 (stereo not drawn) [REMINERTANT]
